# Measured values from ChEMBL document CHEMBL4043181, “A new chemotype inhibitor for the human organic cation transporter 3 (hOCT3)” (Bioorg Med Chem Lett, 2017).
# Columns and labels:
# Homo sapiens [1] = species on record: Homo sapiens; test: Selectivity ratio of IC50 for human OCT1 expressed in HEK293 cells to IC50 for human OCT3 expressed in HEK293 cells; assay type: cell-based
# [2] = target: T1, Solute carrier family 22 member 3 (Homo sapiens, UniProt O75751); test: Inhibition of human OCT3 expressed in HEK293 cells assessed as decrease in uptake of substrate [3H]MPP+ after 1 min by liquid scintillation counting method; assay type: cell-based
# T1 sequence (O75751 whole entry): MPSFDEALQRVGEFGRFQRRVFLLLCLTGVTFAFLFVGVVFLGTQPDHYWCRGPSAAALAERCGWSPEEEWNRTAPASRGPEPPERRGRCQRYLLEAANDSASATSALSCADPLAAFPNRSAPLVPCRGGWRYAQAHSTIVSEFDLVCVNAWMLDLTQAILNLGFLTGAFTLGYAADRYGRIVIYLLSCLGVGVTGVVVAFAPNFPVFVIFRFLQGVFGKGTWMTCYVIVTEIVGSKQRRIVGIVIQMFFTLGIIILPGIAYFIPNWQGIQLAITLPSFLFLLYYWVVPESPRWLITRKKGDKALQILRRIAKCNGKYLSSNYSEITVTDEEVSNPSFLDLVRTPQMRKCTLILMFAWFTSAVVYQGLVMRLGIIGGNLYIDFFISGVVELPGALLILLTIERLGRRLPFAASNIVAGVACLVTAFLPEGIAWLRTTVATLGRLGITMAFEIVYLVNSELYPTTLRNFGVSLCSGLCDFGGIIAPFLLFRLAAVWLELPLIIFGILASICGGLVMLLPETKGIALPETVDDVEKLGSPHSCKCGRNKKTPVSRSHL
# How it was run: (§1)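 Stably transfected HEK293 cells expressing hOCT1, hOCT2 or hOCT3; 1 min uptake of [3H]MPP+ (1 μM) measured across inhibitor concentrations 10^-8 to 10^-2.5 M. Signal corrected for nonspecific background in empty-vector control cells; data as mean ± SD; IC50 obtained by nonlinear regression.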
# Homo sapiens [3] = species on record: Homo sapiens; test: Selectivity ratio of IC50 for human OCT2 expressed in HEK293 cells to IC50 for human OCT3 expressed in HEK293 cells; assay type: cell-based
# [4] = target: T2, Solute carrier family 22 member 1 (Homo sapiens, UniProt O15245); test: Inhibition of human OCT1 expressed in HEK293 cells assessed as decrease in uptake of substrate [3H]MPP+ after 1 min by liquid scintillation counting method; assay type: cell-based; how it was run: as §1
# T2 sequence (O15245 whole entry): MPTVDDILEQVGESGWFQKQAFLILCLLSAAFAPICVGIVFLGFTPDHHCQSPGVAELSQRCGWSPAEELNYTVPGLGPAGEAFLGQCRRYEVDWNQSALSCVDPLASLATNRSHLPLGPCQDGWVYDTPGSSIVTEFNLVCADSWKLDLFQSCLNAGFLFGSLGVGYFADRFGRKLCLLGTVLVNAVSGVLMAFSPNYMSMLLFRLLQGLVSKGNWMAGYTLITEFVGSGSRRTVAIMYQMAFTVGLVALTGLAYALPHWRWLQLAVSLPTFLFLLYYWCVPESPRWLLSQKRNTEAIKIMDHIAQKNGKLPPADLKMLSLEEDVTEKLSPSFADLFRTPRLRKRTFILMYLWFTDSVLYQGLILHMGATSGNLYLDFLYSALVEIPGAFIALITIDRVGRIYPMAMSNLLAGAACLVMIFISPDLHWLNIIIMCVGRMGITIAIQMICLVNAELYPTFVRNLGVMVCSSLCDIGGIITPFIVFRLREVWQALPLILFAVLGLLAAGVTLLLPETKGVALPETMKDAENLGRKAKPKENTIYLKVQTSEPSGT
# [5] = target: T3, Solute carrier family 22 member 2 (Homo sapiens, UniProt O15244); test: Inhibition of human OCT2 expressed in HEK293 cells assessed as decrease in uptake of substrate [3H]MPP+ after 1 min by liquid scintillation counting method; assay type: cell-based; how it was run: as §1
# T3 sequence (O15244 whole entry): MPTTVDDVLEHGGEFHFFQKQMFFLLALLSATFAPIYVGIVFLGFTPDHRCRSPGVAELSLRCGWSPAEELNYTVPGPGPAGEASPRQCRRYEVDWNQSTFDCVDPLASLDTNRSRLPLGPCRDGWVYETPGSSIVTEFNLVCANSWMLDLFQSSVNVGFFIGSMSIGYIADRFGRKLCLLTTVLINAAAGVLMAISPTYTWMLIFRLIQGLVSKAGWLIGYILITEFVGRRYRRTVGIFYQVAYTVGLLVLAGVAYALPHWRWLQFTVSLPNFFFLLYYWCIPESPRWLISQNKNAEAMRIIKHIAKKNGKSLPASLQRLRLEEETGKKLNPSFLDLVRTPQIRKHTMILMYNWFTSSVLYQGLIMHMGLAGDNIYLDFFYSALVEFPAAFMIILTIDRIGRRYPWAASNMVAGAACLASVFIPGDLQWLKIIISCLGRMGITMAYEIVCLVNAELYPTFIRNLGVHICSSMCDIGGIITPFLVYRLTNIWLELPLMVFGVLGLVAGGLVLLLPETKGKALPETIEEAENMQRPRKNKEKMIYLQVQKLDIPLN
# [6] = target: T1, Solute carrier family 22 member 3; test: Competitive inhibition of human OCT3 expressed in HEK293 cells up to 25 uM in presence of varying concentration of MPP+ by Lineweaver-Burk plot analysis; assay type: cell-based
# How it was run: (§2)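 HEK293 cells stably expressing hOCT3; 1 min cellular accumulation of MPP+ (1-150 μM) with or without inhibitor at two concentrations. Uptake corrected for background in non-transporter-expressing control cells. Saturation curves fitted by nonlinear regression to a mixed-model inhibition equation to define mode of inhibition; Lineweaver-Burk transforms used for display.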
# [7] = target: T1, Solute carrier family 22 member 3; test: Competitive inhibition of human OCT3 expressed in HEK293 cells up to 10 uM in presence of varying concentration of MPP+ by Lineweaver-Burk plot analysis; assay type: cell-based; how it was run: as §2
# [8] = target: T1, Solute carrier family 22 member 3; test: Competitive inhibition of human OCT3 expressed in HEK293 cells in presence of varying concentration of MPP+ by Lineweaver-Burk plot analysis; assay type: cell-based; how it was run: as §2
# [9] = target: T1, Solute carrier family 22 member 3; test: Inhibition of OCT3 (unknown origin)
Structure (SMILES),Ratio IC50 (Homo sapiens [1]),IC50 [2],Ratio IC50 (Homo sapiens [3]),IC50 [4],IC50 [5],inhibition (INH) [6],inhibition (INH) [7],inhibition (INH) [8],IC50 [9]
N=C(N)Nc1ccc(F)cc1,< 5,27.8 µM,< 5,22.6 µM,48.3 µM,–,–,–,–
N=C(N)Nc1ccc(Cl)cc1,< 5,2.8 µM,6,10 µM,18.9 µM,Active,–,–,–
N=C(N)Nc1ccccc1 [PHENYLGUANIDINE],< 5,99.8 µM,< 5,41.1 µM,89 µM,–,–,–,–
CC(C)(C)c1ccc(N=C(N)N)cc1,< 5,2.2 µM,< 5,0.9 µM,8.3 µM,–,Active,–,–
C=C[C@H]1C[N@@]2CC[C@H]1C[C@H]2[C@H](O)c1ccnc2ccc(OC)cc12 [QUININE],–,–,–,–,–,–,–,Active,–
NC(N)=Nc1cccc(Cl)c1,–,7.6 µM,–,13.7 µM,60.5 µM,–,–,–,–
N=C(N)Nc1ccc(Br)cc1,< 5,4.8 µM,< 5,6.3 µM,11.3 µM,–,–,–,–
Cc1ccc(NC(=N)N)cc1,< 5,4.6 µM,< 5,10 µM,9.3 µM,–,–,–,–
N=C(N)Nc1ccc(Cc2ccccc2)cc1,< 5,452 µM,< 5,762 µM,96.2 µM,–,–,–,–
N=C(N)N [GUANIDINE],–,–,–,–,–,–,–,–,2200 to 6200 µM
N=C(N)Nc1cccc(Cl)c1,< 5,–,8,–,–,–,–,–,–
NC(N)=Nc1ccc(I)cc1,< 5,1.5 µM,< 5,2.4 µM,4.4 µM,–,–,–,–
